Results on 14 molecules are retold here after ChEMBL document CHEMBL4138132, “Design, synthesis and biological evaluation of substituted aminopyridazin-3(2H)-ones as G0/G1-phase arresting agents with apoptosis-inducing activities” (Eur J Med Chem, 2017).

Molecules are shown by their SMILES. Bounds are passed on as bounds.

The test system of assay [1] is K562. Kind of assay: Antiproliferative activity against human K562 cells after 48 hrs by MTT assay. The assay is classed as functional. The conditions noted are these: K562, 48 h. Put shortly: (§1)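 MTT read-out after 48 h incubation. GI50 taken as the concentration giving 50% growth inhibition relative to untreated controls. Fluorouracil served as positive control.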
A general note: Formazan colour is commonly taken as a measure of viable cells.

Assay [2] concerns SH-SY5Y. Kind of assay: Antiproliferative activity against human SH-SY5Y cells after 48 hrs by MTT assay. The assay is classed as functional. A digest of the protocol: as §1
In assay [3] the test system is AGS. Kind of assay: Antiproliferative activity against human AGS cells after 48 hrs by MTT assay. The assay is classed as functional. Put shortly:
as §1

Assay [4] in a line: Inhibition of PDE4 (unknown origin) using FAM-Cyclic-3',5'-AMP as substrate after 1 hr by fluorescence polarization assay. The arrangement: species or system Homo sapiens. A digest of the protocol:
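Each compound was tested at nine concentrations spanning 10^-8 to 10^-4 M, with rolipram as positive control. IC50 was obtained by nonlinear regression of the inhibition curves.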

Assay [5] concerns SH-SY5Y. Kind of assay: Cell cycle arrest in human SH-SY5Y cells assessed as accumulation at G0/G1 phase at 5 uM after 48 hrs by propidium iodide staining based flow cytometry (reference value: 47.67 +/- 1.1%). The assay is classed as functional. (In general: Flow cytometry measures light scatter and fluorescence of single cells or particles in a stream.)
The subject of assay [6] is SH-SY5Y. Kind of assay: Cell cycle arrest in human SH-SY5Y cells assessed as accumulation at S-phase at 5 uM after 48 hrs by propidium iodide staining based flow cytometry (reference value: 40.2 +/- 1.8%). The assay is classed as functional.
Assay [7] deals with SH-SY5Y. Kind of assay: Cell cycle arrest in human SH-SY5Y cells assessed as accumulation at G2/M-phase at 5 uM after 48 hrs by propidium iodide staining based flow cytometry (reference value: 12.13 +/- 0.7%). The assay is classed as functional.
Assay [8] has as its system SH-SY5Y. Kind of assay: Cell cycle arrest in human SH-SY5Y cells assessed as accumulation at G0/G1 phase at 10 uM after 48 hrs by propidium iodide staining based flow cytometry (reference value: 47.67 +/- 1.1%). The assay is classed as functional.
Assay [9] deals with SH-SY5Y. Kind of assay: Cell cycle arrest in human SH-SY5Y cells assessed as accumulation at S-phase at 10 uM after 48 hrs by propidium iodide staining based flow cytometry (reference value: 40.2 +/- 1.8%). The assay is classed as functional.
Assay [10] concerns SH-SY5Y. Nature of the assay: Cell cycle arrest in human SH-SY5Y cells assessed as accumulation at G2/M-phase at 10 uM after 48 hrs by propidium iodide staining based flow cytometry (reference value: 12.13 +/- 0.7%). The assay is classed as functional.
The test system of assay [11] is SH-SY5Y. Kind of assay: Cell cycle arrest in human SH-SY5Y cells assessed as accumulation at G0/G1 phase at 20 uM after 48 hrs by propidium iodide staining based flow cytometry (reference value: 47.67 +/- 1.1%). The assay is classed as functional.
In assay [12] the test system is SH-SY5Y. Nature of the assay: Cell cycle arrest in human SH-SY5Y cells assessed as accumulation at S-phase at 20 uM after 48 hrs by propidium iodide staining based flow cytometry (reference value: 40.2 +/- 1.8%). The assay is classed as functional.
The subject of assay [13] is SH-SY5Y. Kind of assay: Cell cycle arrest in human SH-SY5Y cells assessed as accumulation at G2/M-phase at 20 uM after 48 hrs by propidium iodide staining based flow cytometry (reference value: 12.13 +/- 0.7%). The assay is classed as functional.
The subject of assay [14] is SH-SY5Y. Nature of the assay: Cell cycle arrest in human SH-SY5Y cells assessed as accumulation at G0/G1-phase after 48 hrs by propidium iodide staining based flow cytometry. The assay is classed as functional.
The test system of assay [15] is SH-SY5Y. Kind of assay: Induction of apoptosis in human SH-SY5Y cells assessed as live cells at 10 uM after 48 hrs by Annexin V-FITC/propidium iodide staining based flow cytometry (reference value: 89.95%). The assay is classed as functional. A digest of the protocol: (§2)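 SH-SY5Y cells treated 48 h at 10 or 20 µM, then stained with Annexin V-FITC and propidium iodide and analysed by flow cytometry. Quadrants were scored as live, early apoptotic, late apoptotic and necrotic. DMSO served as control. Values are means of three independent experiments. Significance was tested versus control.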

Assay [16] relates to SH-SY5Y. Nature of the assay: Induction of apoptosis in human SH-SY5Y cells assessed as early apoptotic cells at 10 uM after 48 hrs by Annexin V-FITC/propidium iodide staining based flow cytometry (reference value: 1.3%). The assay is classed as functional. Put shortly: as §2
The test system of assay [17] is SH-SY5Y. Kind of assay: Induction of apoptosis in human SH-SY5Y cells assessed as late apoptotic cells at 10 uM after 48 hrs by Annexin V-FITC/propidium iodide staining based flow cytometry (reference value: 3.68%). The assay is classed as functional. Put shortly: as §2
The subject of assay [18] is SH-SY5Y. Kind of assay: Induction of apoptosis in human SH-SY5Y cells assessed as necrotic cells at 10 uM after 48 hrs by Annexin V-FITC/propidium iodide staining based flow cytometry (reference value: 5.06%). The assay is classed as functional. Put shortly:
as §2

Assay [19] relates to SH-SY5Y. Nature of the assay: Induction of apoptosis in human SH-SY5Y cells assessed as live cells at 20 uM after 48 hrs by Annexin V-FITC/propidium iodide staining based flow cytometry (reference value: 89.95%). The assay is classed as functional. A digest of the protocol:
as §2

Assay [20] concerns SH-SY5Y. Kind of assay: Induction of apoptosis in human SH-SY5Y cells assessed as early apoptotic cells at 20 uM after 48 hrs by Annexin V-FITC/propidium iodide staining based flow cytometry (reference value: 1.3%). The assay is classed as functional. Put shortly:
as §2

Assay [21] has as its system SH-SY5Y. Nature of the assay: Induction of apoptosis in human SH-SY5Y cells assessed as late apoptotic cells at 20 uM after 48 hrs by Annexin V-FITC/propidium iodide staining based flow cytometry (reference value: 3.68%). The assay is classed as functional. Put shortly:
as §2

For assay [22], the system named is SH-SY5Y. Nature of the assay: Induction of apoptosis in human SH-SY5Y cells assessed as necrotic cells at 20 uM after 48 hrs by Annexin V-FITC/propidium iodide staining based flow cytometry (reference value: 5.06%). The assay is classed as functional. Put shortly:
as §2

Assay [23] concerns SH-SY5Y. Kind of assay: Induction of apoptosis in human SH-SY5Y cells assessed as increase in late apoptotic cells after 48 hrs by Annexin V-FITC/propidium iodide staining based flow cytometry. The assay is classed as functional, cell-based. Put shortly: as §2

For `COc1ccccc1OCCNc1ccc(=O)n(Cc2ccc(OC)c(OC3CCCC3)c2)n1`, the GI50 in assay [1] was 28 µM; in [2] it was > 100 µM; in assay [3] it was > 100 µM. The IC50 in [4] is > 100 µM.
With `O=c1[nH]cc(F)c(=O)[nH]1` [FLUOROURACIL], the GI50 in assay [1] came out at 18.5 µM; in [2], 11.9 µM; in assay [3] it was 24.6 µM.
On to `COc1ccc(Cn2nc(NCCOc3ccccc3OC)ccc2=O)cc1OC`, for which the GI50 in assay [1], in assay [2] and in [3] was > 100 µM throughout. Besides, the IC50 in assay [4] worked out at 66.9 µM.
As to `COc1ccccc1OCCNc1cnn(Cc2ccc(OC)c(-c3cccc(Cl)c3)c2)c(=O)c1Cl`, the GI50 in assay [1], in [2] and in assay [3] was > 100 µM each time. Besides, in assay [4], the IC50 was > 100 µM.
As to `COc1ccc(Cn2nc(NCCOc3ccccc3OC)ccc2=O)cc1Br`, the GI50 in assay [1], in [2] and in [3] was > 100 µM each time. The same molecule showed a half-maximal inhibitory concentration (IC50) in assay [4] of 44 µM.
In the case of `COc1ccc(C2CNC(=O)C2)cc1OC1CCCC1` (stereo not given) [ROLIPRAM], it took 0.5 µM to reach half-maximal inhibition in [4] (IC50).
Turning to `COc1ccccc1OCCNc1cnn(Cc2ccc(OC(F)F)c(OCC3CC3)c2)c(=O)c1Cl`, the GI50 in assay [1] was 67.6 µM; in [2] it was > 100 µM; in [3], > 100 µM. Besides, the IC50 in assay [4] is > 100 µM.
Consider `COc1ccccc1OCCNc1cnn(Cc2ccc(OC)c(OC3CCCC3)c2)c(=O)c1Cl`, for which the GI50 was > 100 µM in assay [1], 23.3 µM in assay [2] and > 100 µM in assay [3]. The molecule also showed an IC50 in assay [4] of 21.5 µM.
Regarding `COc1ccccc1OCCNc1ccc(=O)n(Cc2ccc(OC(F)F)c(OCC3CC3)c2)n1`, the GI50 in assay [1] worked out at 60.9 µM; in assay [2], 6.3 µM; in [3], 24.4 µM. The same molecule had an IC50 in assay [4] of 15.3 µM. Moreover, the Activity is on record as 52.15% in assay [5]; 34.87% in [6]; 12.98% in [7]; 55.6% in [8]; 33.81% in [9]; 10.59% in assay [10]. The Activity is 62.61% in assay [11]; 22.75% in assay [12]; 14.64% in assay [13]; “Dose-dependent effect” in [14]; 85.22% in assay [15]; 2.74% in [16]. Besides, the Activity in [17] stood at 7.43%; in assay [18], 4.6%; in assay [19], 78.53%; in [20], 4.16%; in [21], 10.62%; in assay [22], 6.69%. The Activity result in assay [23] was “Dose-dependent effect”.
On to `COc1ccccc1OCCNc1ccc(=O)n(Cc2ccc(OC)c(OCC3CC3)c2)n1`, for which the results for the GI50 in [1], in assay [2] and in assay [3] were 16.6 µM, 10.5 µM and 45.8 µM, respectively. Besides, the IC50 in assay [4] was > 100 µM.
The corresponding values for `COc1ccccc1OCCNc1cnn(Cc2ccc(OC)c(OCC3CC3)c2)c(=O)c1Cl` are > 100 µM, 37.9 µM, > 100 µM and 45.2 µM.
Take `COc1ccccc1OCCNc1ccc(=O)n(Cc2ccc(OC(F)F)c(OC3CCCC3)c2)n1`: the values for the GI50 in assay [1], in assay [2] and in assay [3] were 9.1 µM, 9.3 µM and 23.6 µM, respectively. Besides, half-maximal inhibition in assay [4] (IC50) required 12.2 µM. Besides, the Activity in assay [5] worked out at 53.22%; in assay [6], 36.44%; in assay [7], 10.34%; in assay [8], 62.1%; in assay [9] it was 30.16%; in assay [10], 7.74%. For the same molecule, the Activity in assay [11] is 63.55%; in assay [12] it was 29.58%; in assay [13], 6.87%; in [14] it was “Dose-dependent effect”; in assay [15] it was 84.34%; in assay [16], 3.12%. The Activity in assay [17] was found to be 8.05%; in assay [18], 4.48%; in assay [19], 64.46%; in assay [20] it was 8.82%; in assay [21], 18.54%; in [22], 8.18%. Further, the Activity result in assay [23] was “Dose-dependent effect”.
Consider `COc1ccccc1OCCNc1cnn(Cc2ccc(OC(F)F)c(OC3CCCC3)c2)c(=O)c1Cl`, for which the GI50 in assay [1], in assay [2] and in assay [3] was > 100 µM each time. The molecule further yielded an IC50 in [4] of 39.1 µM.
`COc1ccc(Cn2ncc(NCCOc3ccccc3OC)c(Cl)c2=O)cc1OC`: the GI50 in [1] is > 100 µM; in assay [2], 33.1 µM; in assay [3], > 100 µM. Moreover, the concentration for half-maximal inhibition (IC50) in [4] was determined as 73 µM.

For orientation: GI50 means the concentration giving 50% growth inhibition. A word on the IC50: it is the midpoint of a concentration-inhibition curve. Lower therefore signals inhibition by little substance.
